For test [1], the system named is U2OS. Briefly: Cell cycle arrest in human U2OS cells assessed as accumulation at G2/M phase at 1 uM after 12 hrs by propidium iodide staining-based flow cytometric method. The format is functional. The method, boiled down: (§1)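 SiHa or U2OS cells (2.0×10^5 per well) were treated with compound or DMSO for 12 h, fixed in ice-cold 70% ethanol overnight, and stained with 50 µg/mL PI plus RNase A for 30 min at room temperature in the dark. 10,000 events were collected by flow cytometry to give the phase distribution.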
(In flow cytometry, cells or beads pass a laser one at a time.)

The subject of test [2] is HL-60. Briefly: Antiproliferative activity against human HL60 cells after 48 hrs by MTT assay. The settings on record: HL-60, 48 h. The format is functional, cell-based. Summed up: (§2)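 Cells seeded at 5.0×10^3 per well and exposed to a range of compound concentrations for 48 h. MTT (2.5 mg/mL solution) was then added for 4 h, formazan was dissolved in DMSO, and OD was read at 570 nm. HL-60 was grown in RPMI-1640 with 10% FBS, the other lines in DMEM with 10% FBS, at 37 °C and 5% CO2. Triplicates; IC50 taken from mean OD versus concentration curves.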

For test [3], the system named is Quadruplex DNA. Briefly: Stabilization of telomeric G-quadruplex DNA in human SiHa cells assessed as increase in phosphorylated CHK1 expression after 48 hrs by Western blot method. It is filed as cell-based. Summed up:
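SiHa cells were treated with compound for 48 h and lysed in RIPA buffer. 20 µg protein was run on 10% SDS-PAGE and transferred to PVDF. Blots were blocked in 3% BSA, probed with primary antibodies (1:1,000, 4 °C 16 h) for p-ATR, p-CHK1 and p-P53, then secondaries (1:2,000, 2 h at room temperature).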
In general terms: Immunoblotting shows a protein as a band on a membrane.

The nature of test [4]: Inhibition of telomerase (unknown origin) by TRAP-LIG assay. On the set-up: species or system Homo sapiens.
For test [5], the system named is Quadruplex DNA. Nature of the test: Stabilization of telomeric G-quadruplex DNA in human SiHa cells assessed as induction of telomere uncapping by measuring formation of anaphase bridge at 1 uM after 48 hrs by DAPI staining-based laser scanning microscopic method. It is filed as cell-based. The method, boiled down:
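SiHa cells were treated with 1 µM compound for 48 h, fixed in 2% formaldehyde/0.2% glutaraldehyde for 15 min, and stained with 2 µg/mL DAPI at 37 °C for 3 h. Confocal imaging followed. Anaphase-bridge frequency is the fraction of cells with bridges; at least 50 anaphase cells per experiment.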

Test [6] has as its system Quadruplex DNA. Nature of the test: Stabilization of telomeric G-quadruplex DNA in human SiHa cells assessed as delocalization of POT1 from TRF2 foci at 2 uM after 24 hrs by DAPI staining-based double immunofluorescence method. The format is cell-based. The method, boiled down: (§3)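 Cells were treated 24 h with 2 µM compound or 0.1% DMSO, then fixed (4% paraformaldehyde), permeabilized (0.5% Triton X-100) and blocked (5% goat serum). Staining used BG4 (80 ng/µL, 37 °C 3 h) with anti-FLAG, and/or γ-H2AX, TRF2 or POT1 antibodies at 4 °C overnight. Alexa 488/555 secondaries and DAPI followed. Foci or co-localized foci per nucleus were counted by confocal microscopy; mean ± SEM, two-tailed unpaired t test.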

Test [7] deals with Quadruplex DNA. Briefly: Stabilization of telomeric G-quadruplex DNA in human SiHa cells assessed as increase in BG4 foci per nucleus at 2 uM after 24 hrs by DAPI staining-based immunofluorescence method relative to control. The format is cell-based. Summed up:
as §3

Test [8] concerns SiHa. Nature of the test: Antitumor activity against human SiHa cells xenografted in BALB/C-nu/nu mouse assessed as tumor growth inhibition at 20 mg/kg, ip administered daily for 3 weeks measured post last dose relative to vehicle-treated control. The format is functional. The settings on record: 504 h, read-out: TGI. The method, boiled down: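 SiHa cells (1×10^7 per 100 µL, serum-free DMEM) were injected subcutaneously. Grown tumors were divided into pieces and implanted into BALB/C-nu/nu mice. Caliper volume (1/2 × L × W²) and body weight were recorded daily; tumors were weighed at the end.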

The nature of test [9]: Stabilization of F10T hairpin duplex DNA (unknown origin) assessed as change in melting temperature at 1 uM by FRET assay. The method, boiled down: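 FRET melting: 0.2 µM F21T or F10T (FAM/TAMRA-labelled), with or without 1.0 µM ligand, in 10 mM Tris-HCl pH 7.4 with 60 mM KCl. Excitation 470 nm, emission 530 nm, read every 1 °C from 37–99 °C at 1 °C/min with a 30 s hold. ΔTm = Tm(DNA+ligand) − Tm(DNA).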

The test system of test [10] is SiHa. Briefly: Antiproliferative activity against human SiHa cells assessed as decrease in colony formation at 0.125 to 0.5 uM after 12 days by crystal violet staining-based assay. The format is functional, cell-based.
The subject of test [11] is SiHa. Briefly: Antiproliferative activity against human SiHa cells after 48 hrs by MTT assay. The format is functional, cell-based. The method, boiled down: as §2
A general note: Formazan colour is commonly taken as a measure of viable cells.

The test system of test [12] is A549. Nature of the test: Antiproliferative activity against human A549 cells after 48 hrs by MTT assay. The format is functional, cell-based. Conditions: A549, 48 h. The method, boiled down:
as §2

The subject of test [13] is Quadruplex DNA. Briefly: Stabilization of telomeric G-quadruplex DNA in human SiHa cells assessed as decrease in TRF length at 0.5 to 1 uM after 21 days by chemiluminescence detection method. The format is cell-based. Summed up:
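SiHa cells were kept 21 days with 0.5 or 1 µM compound or 0.1% DMSO, with medium and compound renewed every 3 days. Genomic DNA was cut with HinfI/RsaI, run on 0.8% agarose, blotted to nylon, baked at 120 °C for 20 min, and TRF length detected by chemiluminescence.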

For test [14], the system named is SiHa. Briefly: Cell cycle arrest in human SiHa cells assessed as accumulation at G2/M phase at 1 uM after 12 hrs by propidium iodide staining-based flow cytometric method. It is filed as functional. Summed up:
as §1

The target of test [15] is Quadruplex DNA. Briefly: Binding affinity to HTG21 telomeric G-quadruplex DNA (unknown origin) by SPR method. The format is nucleic-acid assay. Summed up:
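SPR: biotinylated HTG21 or hairpin DNA (200 nM) was folded in 50 mM Tris-HCl pH 7.4 with 100 mM KCl and captured to about 1,000 RU on an NLC chip against a blank reference cell. Ligand at 0.625–40 µM was injected at 25 µL/min (400 s association, 300 s dissociation) at 25 °C. The chip was regenerated with 1 M KCl and blank sensorgrams were subtracted.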

Test [16] relates to Quadruplex DNA. Nature of the test: Stabilization of telomeric G-quadruplex DNA in human SiHa cells assessed as induction of DNA damage response by measuring co-localization of gamma-H2AX and TRF2 foci per nucleus at 2 uM after 24 hrs by DAPI staining-based double immunofluorescence method. It is filed as cell-based. Summed up:
as §3

In test [17] the test system is U2OS. Briefly: Antiproliferative activity against human U2OS cells after 48 hrs by MTT assay. The format is functional, cell-based. Summed up: as §2
The subject of test [18] is SiHa. Nature of the test: Induction of telomeric G-quadruplex DNA formation in human SiHa cells assessed as increase in colocalization of BG4/TRF2 foci per nucleus at 2 uM after 24 hrs by DAPI staining-based immunofluorescence method. It is filed as cell-based. The method, boiled down:
as §3

Test [19] concerns Quadruplex DNA. Briefly: Stabilization of telomeric G-quadruplex DNA in human SiHa cells assessed as induction of telomere uncapping by measuring formation of micronuclei at 1 uM after 48 hrs by DAPI staining-based laser scanning microscopic method. The format is cell-based.
For test [20], the system named is HeLa. Briefly: Antiproliferative activity against human HeLa cells after 48 hrs by MTT assay. The format is functional, cell-based. Summed up:
as §2

In test [21] the test system is Quadruplex DNA. Nature of the test: Stabilization of telomeric G-quadruplex DNA in human U2OS cells assessed as induction of DNA damage response by measuring gamma-H2AX foci formation per nucleus at 2 uM after 24 hrs by DAPI staining-based immunofluorescence method. The format is cell-based. The method, boiled down:
as §3

Active and inactive are the calls of the source. The calls are words filed in the database; no cut-off is given here.

Turning to `CN(C)CCCNc1cc2nc(/C=C3\C(=O)Nc4cc(N5CCN(C)CC5)ccc43)[nH]c(=O)c2cc1F`, the result in [1], in test [5], in test [6], in [10], in [13] and in [14] was Active. Besides, the result in test [16], in test [18], in [19] and in test [21] was Active. The IC50 in test [2] stood at 2.5 µM; in test [4], 9.6 µM; in [11], 2.8 µM; in [12], 9.1 µM; in test [17], 3.2 µM; in test [20] it was 3.8 µM. Besides, in [3], the Activity result is “Dose-dependent effect”. In addition, the fold change (FC) in [7] turned out to be 2. For the same compound, the inhibition in vivo at 20 mg/kg in test [8] amounted to 65.2%. Further, the ΔTm in test [9] was 0.1 °C. Besides, binding in test [15] was characterised by a dissociation constant (Kd) of 8.1 µM.

For orientation: IC50 means the concentration at which inhibition is half-maximal. Read a high IC50 as weaker potency. A word on the ΔTm: it is the shift of the melting midpoint relative to a reference. The term Kd denotes the equilibrium constant for the complex coming apart.

The values above are taken from ChEMBL document CHEMBL4177752, “Discovery of Novel Schizocommunin Derivatives as Telomeric G-Quadruplex Ligands That Trigger Telomere Dysfunction and the Deoxyribonucleic Acid (DNA) Damage Response” (J Med Chem, 2018).
